# Screening results as filed in PubChem.
# Runt-CBFb FRET = inhibitors of RUNX1 Runt–CBFb binding, primary screen, biochemical, FRET, Cerulean-Runt, Venus-CBFb, uHTS; Cerulean-Runt/Venus-CBFb FRET ratio 530/480, 1 h; AID 1496, 2009; hit rate 0.46% among 220,000; inhibition, % at 20 µM; Runt-related transcription factor 1 (Homo sapiens) + Core-binding factor subunit beta …;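 active = inhibition over about 50% at 20 µM in the single-dose screen, limit read from the data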;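 also: 0% = DMSO wells and 100% = excess unlabeled CBFb competitor control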
# Target sequence (Q01196 whole entry, looked up): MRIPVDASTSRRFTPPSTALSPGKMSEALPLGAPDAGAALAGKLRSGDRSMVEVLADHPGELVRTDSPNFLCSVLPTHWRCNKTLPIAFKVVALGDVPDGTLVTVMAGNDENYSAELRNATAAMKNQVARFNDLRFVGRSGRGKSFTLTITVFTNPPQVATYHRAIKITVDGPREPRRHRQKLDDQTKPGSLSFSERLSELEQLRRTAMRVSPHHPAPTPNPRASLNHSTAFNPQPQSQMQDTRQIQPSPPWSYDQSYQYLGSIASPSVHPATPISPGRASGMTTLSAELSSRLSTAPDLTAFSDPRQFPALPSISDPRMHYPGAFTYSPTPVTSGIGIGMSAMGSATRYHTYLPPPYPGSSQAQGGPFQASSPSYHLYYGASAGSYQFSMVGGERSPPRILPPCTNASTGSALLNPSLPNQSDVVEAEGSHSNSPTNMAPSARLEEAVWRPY
# Target sequence (Q13951 whole entry, looked up): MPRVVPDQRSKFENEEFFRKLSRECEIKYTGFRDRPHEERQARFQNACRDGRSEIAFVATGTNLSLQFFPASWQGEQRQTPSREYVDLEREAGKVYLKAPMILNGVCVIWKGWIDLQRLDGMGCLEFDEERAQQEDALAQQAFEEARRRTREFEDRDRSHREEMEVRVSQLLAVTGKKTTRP
#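 test system = Cerulean-Runt domain fusion protein, energy donor | probe or stimulus = Venus-CBFb binding partner, 100 nM | incubation = two 1 h room-temperature incubations shielded from light | detection = fluorescence energy transfer, 422 nm excitation, 530/480 nm emission | measure = loss of energy transfer signal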
# CaV13 ICDI inh = Disruptors of the CACNA1D IQ motif to Ca2+-dependent inactivation inhibitor domain association, primary screening, Förster resonance energy transfer in intact living …; inhibition, % at 12.3 µM; hit rate 0.098% among 340,000; HEK cells, CFP/YFP FRET ICDI-IQ, plate reader, 10 min; percent FRET-ratio fall versus neutral wells;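 active = mean replicate inhibition of at least 30% and at least 1% of replicates passing that level; inconclusive = only one of the two criteria is met; inactive = neither criterion is met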;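 also: 0% = median of the neutral control wells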
# RanGTP-Imp inh = inhibitors of RanGTP-importin-beta interaction, primary screen, biochemical, FRET, CFP-Ran, YFP-importin-beta, homogeneous; cell-free CFP-Ran/YFP-importin-beta FRET ratio; inhibition, % (concentration not given with the values); hit rate 1.1% among 300,000; AID 2216, 2009;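 active = more than half of the replicate wells show a fall in the fluorescence ratio signal beyond about 16%, limit read from the data, passing the limit was not always enough; inconclusive = exactly half of the replicate wells pass the set limit; inactive = fewer than half of replicates pass the limit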;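 also: 0% = DMSO wells and 100% = Ran loaded with GDP instead of GTP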
# Hck-Nef inh = inhibitors of Nef-activated human Hck kinase, primary screen, biochemical, Z-Lyte FRET, 384-well, Hck-YEEI; Recombinant Hck-YEEI plus Nef, Z-Lyte FRET kinase assay; hit rate 0.68% among 220,000; Tyrosine-protein kinase HCK (Homo sapiens), P08631; inhibition, % at 20 µM;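 active = Hck-Nef kinase inhibition above about 50%, limit read from the data; inactive = inhibition below that limit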;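 also: 0% = DMSO with Hck plus Nef and 100% = Hck alone without Nef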
# Runt-SMMHC FRET = inhibitors of RUNX1 Runt–CBFb-SMMHC binding, primary screen, biochemical, FRET, Cerulean-Runt, Venus-CBFb-SMMHC, uHTS; inhibition, % at 20 µM; AID 1434, 2008; Runt-related transcription factor 1 (Homo sapiens) + Core-binding factor subunit beta …; Cerulean-Runt/Venus-CBFb-SMMHC FRET ratio 530/480, 1 h; hit rate 0.74% among 220,000;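 active = mean inhibition across duplicate retests at 20 µM reaching about 50%, limit read from the data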;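 also: 0% = DMSO wells and 100% = wells with excess untagged CBFb-SMMHC; inhibitors lower the FRET ratio by blocking Runt binding to CBFb-SMMHC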
# The depositor's hits bear a star; u = inconclusive; x = no result shown. Hits are enriched below; roughly 1.5% of the tested compounds scored in any of these assays.
SMILES,Runt-CBFb FRET,CaV13 ICDI inh,RanGTP-Imp inh,Hck-Nef inh,Runt-SMMHC FRET
CCOC(=O)/C(C#N)=C/c1c(Oc2cccc(C)c2)nc2c(C)cccn2c1=O,-5,-4,-6,4,63
Fc1ccc(-c2nc3ccccn3c2NCc2ccc3c(c2)OCO3)cc1,1,49*,2,20,-3
CCc1cccc(C)c1NC(=S)NCc1ccc2c(c1)cc(C)n2C,-9,57*,0,-4,2
Cc1noc(C)c1C(=O)Nc1sc2c(c1C(N)=O)CCCCC2,25,-7,4,10,26
COc1ccc(Nc2cc(C)c3ccc(O)cc3n2)cc1,12,-7,7,4,2
N#C/C(=C\c1ccccc1)C(=O)Nc1ccccn1,x,-3,49*,x,x
Fc1ccccc1-c1nc(NCCCN2CCOCC2)c2ccccc2n1,-3,-2,2,4,2
COc1cc(/C=C2\Oc3cc(O)ccc3C2=O)ccc1O,11,x,2,-33,78*
COc1ccc(S(=O)(=O)N2CCCCC2)cc1NC(=O)C1CC(=O)N(Cc2ccco2)C1 (stereo unspecified),x,-17,x,x,x
CC(=O)N(/N=C1\Sc2ccccc2C1=O)c1ccc(C)cc1C,18,-3,3,5,7
COC(=O)/C(C#N)=C/c1c(N2CCN(c3ccc(OC)cc3)CC2)nc2c(C)cccn2c1=O,x,-18,34*,x,x
C=CCOC(=O)C1=C(C)OC(N)=C(C#N)C1c1ccc2c(c1)OCO2 (stereo unspecified),0,-5,25*,5,5
Cc1cccc(-n2ncc(C(=O)NC3CCCC3)c2C2CCN(C(=O)OC(C)(C)C)CC2)c1,x,-6,0,x,x
CNC(=O)c1c(NC(=O)c2ccc(S(=O)(=O)N3CC(C)OC(C)C3)cc2)sc2c1CCN(C(C)C)C2 (stereo unspecified),x,x,62*,x,x
O=C(COC(=O)CCN1C(=O)/C(=C\C=C\c2ccccc2)SC1=S)Nc1cc(F)ccc1F,-2,-8,-4,126*,-16
c1ccc(CSc2nnc(Cc3ccccn3)o2)cc1,-1,-4,22*,3,1
c1ccc(-c2nc(N3CCCC3)nc3ccccc23)cc1,7,-9,34*,-1,19
Cc1nn(-c2ccc(N3CCOCC3)nn2)c(C)c1CCC(=O)Nc1ccc(F)cc1,x,-2,3,x,x
CC(=O)c1c(N2CCCCC2)nc(=S)n(Cc2ccccc2)c1C,-5,-4,4,1,-6
CCOC(=O)c1ccc(Nc2ccc([N+](=O)[O-])cn2)cc1,-41,-3,19*,3,-35
CC(C)n1cc(NC(=O)c2cc(-c3ccccc3)on2)cn1,2,x,2,-2,4
COc1ccc(C=C2C(=O)OC(C)(C)OC2=O)cc1OC,1,-21,1,2,-4
Oc1c(C=NCc2ccncc2)sc2ccccc12,42,-5,13,6,66*
Oc1c(C=Nc2cccnc2)sc2ccccc12,34,x,22*,2,63*
COc1cc(/C=N/NC(=O)c2nc(-c3ccccc3)n(-c3ccccc3)n2)ccc1O,-3,-17,u,0,2
SMILES,Runt-CBFb FRET,CaV13 ICDI inh,RanGTP-Imp inh,Hck-Nef inh,Runt-SMMHC FRET
CCC(C)/C=C/C1=CC2=C(Cl)C(=O)C3(C)OC(=O)C(C(=O)C(C)C(C)O)C3C2=CO1 (stereo unspecified),12,x,88*,-18,85*
CNc1sc(C(=O)c2ccc(F)cc2)c(N)c1-c1nc2ccccc2s1,5,-5,0,-16,0
O=C(COC(=O)c1ccc2ccccc2c1)NCc1ccccc1,x,-6,x,x,x
Cc1cc(C(=O)Nc2nnc(-c3ccccc3)s2)no1,-2,-4,5,2,-7
CCCCC1CCC(C(=O)NCc2ccc3c(c2)OCO3)CC1 (stereo unspecified),1,-5,92*,-2,-1
Cc1ccc2oc(=O)cc(CN3CC(C)OC(C)C3)c2c1 (stereo unspecified),x,-16,7,x,x
COc1ccc(N(CC(=O)NN=C2CCCC2)S(=O)(=O)c2ccccc2)cc1,-2,-5,-2,0,0
CCCCN1C(=O)/C(=C2/Sc3ccc(OC)cc3N2CC)SC1=S,x,x,23*,x,x
Cc1c(C(=O)NCCC#N)sc(=O)n1Cc1ccc(F)cc1,x,-1,x,x,x
Cn1cccc1/C=N/NC(=O)c1sc2cc(Cl)ccc2c1Cl,-10,42*,1,5,-29
CC(=O)Oc1c(/C=C(\C#N)C(N)=O)[nH]c2ccccc12,34,-5,16*,15,20
COC(=O)C1=CN(Cc2ccc(OC)c(OC)c2)C=C(C(=O)OC)C1c1ccc(F)cc1,x,0,18*,x,x
Cc1cc(NC(=O)c2ccc3c(c2)C(=O)N(Cc2ccccc2)C3=O)no1,-1,-16,2,22,0
COc1cccc(N2CC(=O)N(NC(=O)c3sc4nc(C)cc(C)c4c3N)CC2=O)c1,4,-2,16*,-3,2
O=Cc1cn(-c2ccccc2)nc1-c1cc2cc(O)ccc2oc1=O,94*,-6,40*,52*,57*
CCNC(=O)/C(C#N)=C/c1c(N2CC(C)OC(C)C2)nc2ccccn2c1=O (stereo unspecified),104*,-4,0,3,77*
COC(=O)c1sccc1NC(=O)c1ccc(Cl)s1,0,-6,-4,8,-2
COC(=O)C1=CN(Cc2cccs2)C=C(C(=O)OC)C1c1cccc(OC)c1OC,93*,x,71*,7,41
C/C(=N\NC(=O)c1cc(C)[nH]n1)C(C)(C)C,-1,-6,-1,1,2
CC(C)N1CCc2c(sc(NC(=O)CN3C(=O)c4ccccc4C3=O)c2C(N)=O)C1,98*,30,142*,12,129*
COC(=O)C1=CN(Cc2ccc(OC)c(OC)c2)C=C(C(=O)OC)C1c1cccc(OC)c1OC,x,3,73*,x,x
COC(=O)C1=C(C)N(Cc2ccccc2C(F)(F)F)C(=NCc2cc(OC)c(OC)c(OC)c2)NC1c1ccc(Cl)cc1 (stereo unspecified),x,-12,x,x,x
CCCCCCNC(=O)N[C@H](C(=O)NCCC[C@H]1CN2C(=NC[C@H]2C)N1CCC(c1ccccc1)c1ccccc1)C(C)O (stereo partly specified),9,x,x,-20,62*
Cc1[nH]n(-c2ccccc2)c(=O)c1/C=N/c1ccccn1,-2,0,2,0,-1
CN(Cc1ccccc1)C(=S)Nc1ccc(OC(F)F)cc1,0,-6,-1,9,0
CC1CCN(Cc2c(O)ccc3c2O/C(=C\c2ccco2)C3=O)CC1,4,x,-41,-21,-18
